Source: ChEMBL document CHEMBL1151715, “Novel D-xylose derivatives stimulate muscle glucose uptake by activating AMP-activated protein kinase alpha” (J Med Chem, 2008)
The source made the active and inactive calls. The rule behind the calls is not given here.

Experiments:
[1] = Cytotoxicity against rat L6 cells by MTT assay; type: cell-based
In short: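 MTT assay on L6 myotubes after the treatment incubations: MTT at 2 mg/mL in αMEM for 30 min at 37 °C, formazan dissolved in DMSO, absorbance read at 570 nm.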

L6 [2] = test: Effect on [3H]2-deoxy-D-glucose uptake in rat L6 cells at 20 mM upto 48 hrs relative to control; type: functional
L6 [3] = test: Activation of 5-AMP-induced AMPKalpha in rat L6 cells assessed as […] phosphorylation at 0.25 M relative to control; type: cell-based
In short: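 AICAR-type positive control on L6 myotubes: 0.25 M D-sorbitol for 30 min. Whole-cell lysates were blotted for total AMPKα and phospho-Thr172 AMPKα, detected by ECL, with bands quantified by densitometry.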

L6 [4] = test: Effect on [3H]2-deoxy-D-glucose uptake in rat L6 cells at 5 mM after 7 hrs relative to control in presence of insulin; type: functional, cell-based
In short: (§1)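 L6 myotubes were preconditioned 24 h at 23.0 mM D-glucose, then given fresh αMEM with 23.0 mM D-glucose plus agent for 7 h. Insulin (200 nM) was added for the last 30 min. A 5-min [3H]dGlc uptake (0.1 mM dGlc, 1.3 µCi/mL) was run in PBS at room temperature, with the 23.0 mM glucose basal rate set to 100%.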

L6 [5] = test: Increase in [3H]2-deoxy-D-glucose uptake in rat L6 cells preincubated with 23 mM D-glucose for 24 hrs at 5 mM after 7 hrs relative to control; type: functional; in short: as §1
L6 [6] = test: Effect on [3H]2-deoxy-D-glucose uptake in rat L6 cells at 200 uM relative to control; type: functional
In short: (§2)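 L6 myotubes were held in αMEM with 2% FCS and 23.0 mM D-glucose for 24 h. They were then treated with increasing concentrations in medium with 10% FCS and 23.0 mM D-glucose for 7 or 18 h; vehicle controls ran 18 h. After washing, uptake was measured with 0.1 mM dGlc plus 1.3 µCi/mL [3H]dGlc in PBS pH 7.4 for 5 min at room temperature. Ice-cold PBS stop, SDS lysis, scintillation counting; basal rate set to 100%.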

L6 [7] = test: Effect on [3H]2-deoxy-D-glucose uptake in rat L6 cells at 150 uM relative to control; type: functional; in short: as §2
L6 [8] = test: Effect on [3H]2-deoxy-D-glucose uptake in rat L6 cells at 100 uM relative to control; type: functional; in short: as §2
L6 [9] = test: Increase in [3H]2-deoxy-D-glucose uptake in rat L6 cells at 20 mM preincubated 24 hrs with D-glucose assessed after 6 hrs relative to control; type: functional
In short: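 L6 myotubes were preconditioned 24 h at 23.0 mM D-glucose, then incubated up to 10 h in the same medium plus pentose (20.0 mM for time course; dose-response for half-maximal and maximal). Cells were washed with PBS, then given a 5-min room-temperature uptake of 0.1 mM dGlc with 1.3 µCi/mL [3H]dGlc. Counts were normalised to protein against untreated controls.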

Structure (SMILES)	MCC [1] [µM]	fold change (FC) (L6 [2])	other results
CCCCO[C@H]1[C@H](O)COC(O)[C@@H]1O (some centres undefined)	1000	0.94	
CCOC1OC[C@@H](O)[C@H](O)[C@H]1O (some centres undefined)	50000	1.01	
COC[C@H]1OC(O)[C@H](O)[C@H]1O (some centres undefined)	50000	1.03	
OC[C@@H](O)[C@@H](O)[C@H](O)[C@@H](O)CO			Activity (L6 [3]): Active
CCO[C@H]1[C@H](O)COC(O)[C@@H]1O (some centres undefined)			Activity (L6 [4]): Active; fold change (FC) (L6 [5]): 2.79
CC(=O)O[C@@H]1OC[C@@H](OC(C)=O)[C@H](OC(C)=O)[C@H]1OC(C)=O	500	1.05	fold change (FC) (L6 [6]): 0.99
CO[C@@H]1OC[C@@H](OC(=O)c2ccccc2)[C@H](OC(=O)c2ccccc2)[C@H]1OC(=O)c1ccccc1	250		fold change (FC) (L6 [7]): 1.01
CCCS[C@@H]1OC[C@@H](O)[C@H](O)[C@H]1O	200		fold change (FC) (L6 [8]): 0.92
CO[C@H]1OC[C@@H](O)[C@H](O)[C@H]1O			Activity (L6 [4]): Active; fold change (FC) (L6 [5]): 1.98
CO[C@@H]1OC[C@@H](OC(=O)C(C)(C)C)[C@H](OC(=O)C(C)(C)C)[C@H]1OC(=O)C(C)(C)C	150		fold change (FC) (L6 [8]): 1.03
OC1OC[C@@H](O)[C@@H](O)[C@@H]1O (stereo partly drawn) [D-ARABINOSE]			fold change (FC) (L6 [9]): 1.38
CO[C@H]1C(O)OC[C@@H](O)[C@@H]1O (some centres undefined)	50000		
CCCO[C@H]1[C@H](O)COC(O)[C@@H]1O (some centres undefined)			Activity (L6 [4]): Active; fold change (FC) (L6 [5]): 3.89
